Screens from PubChem BioAssay.
STK33 inh: blocks human STK33 kinase activity. 0.073% of 320,000 active. purified STK33, MBP phosphorylation, ADP-Glo luminescence. inhibition, % at 10 µM;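 active means inhibition at or above 25%, using the most active replicate where run in duplicate; inactive means inhibition below 25%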
Rce1 inh: blocks yeast Ras-converting enzyme | AID 2563 | yeast membranes, quenched prenylated peptide cleavage fluorescence | 0.27% of 290,000 active | calls only;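 active means fall in fluorescence gain of 50% or more versus controls, with final raw signal at or below 3038400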;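 further: plate controls were neutral control wells for no effect and wells lacking membranes for full effect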
Dyrk1A ADPGlo: Dyrk1A (rat) kinase inhibition; Q63470; ADP-Glo luminescence, NFATc1 peptide; inhibition, % at 12.5 µM; 0.43% of 310,000 active; AID 504441; in the data active means inhibition above about 50%;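 further: plate controls were vehicle with enzyme for no effect and no enzyme for full effect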
GSK3 alpha inh: inhibitors of human GSK-3 alpha kinase; AID 2650; P49840; ADP-Glo luminescence, 60 min; inhibition, % at 10 µM; 0.1% of 320,000 active;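 active means more than half of replicates show inhibition above 20%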;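 further: GST-tagged GSK-3 alpha with peptide substrate and 25 µM ATP; 0% = DMSO neutral wells and 100% = GW8510 positive control wells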
GSK3beta inhib: human GSK3beta kinase inhibition. GST-GSK3beta kinase, ADP-Glo luminescence, 60 min; stronger effect = lower value. activity score (negative = inhibition), % at 10 µM. 0.038% of 300,000 active;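 active means more than half of replicate wells score below -50%, meaning over 50% inhibition versus plate controls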;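 further: 0% = median DMSO wells and -100% = median GW8510 positive control wells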
Target sequence (P49841 whole entry, looked up): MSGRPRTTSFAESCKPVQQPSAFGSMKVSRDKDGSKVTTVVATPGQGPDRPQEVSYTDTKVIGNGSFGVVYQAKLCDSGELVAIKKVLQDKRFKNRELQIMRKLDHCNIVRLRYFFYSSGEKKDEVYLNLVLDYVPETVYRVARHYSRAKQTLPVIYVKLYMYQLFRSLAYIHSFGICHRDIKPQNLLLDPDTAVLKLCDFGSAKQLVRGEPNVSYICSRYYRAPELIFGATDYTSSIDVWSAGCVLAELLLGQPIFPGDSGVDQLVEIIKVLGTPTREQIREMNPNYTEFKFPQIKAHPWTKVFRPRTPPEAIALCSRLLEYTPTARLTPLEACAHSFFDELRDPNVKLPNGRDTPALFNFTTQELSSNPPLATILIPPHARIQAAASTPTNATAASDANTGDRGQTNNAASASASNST
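Test system: GST-fused GSK3beta enzyme, cell-free | Quantity: 1.6 ng GST-GSK3beta enzyme per well | Reagent: 25 µM ATP with peptide substrate | Schedule: 60 min enzyme reaction, room temperature | Signal: Luminescent ADP-Glo measurement of ADP formed | Read-out basis: Score relative to plate controls | Control set: DMSO and 20 µM GW8510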
AI-2 QS modul: modulators of Vibrio harveyi AI-2 quorum sensing system; AID 2094; Vibrio harveyi JMH597 AI-2 luminescence/OD600 ratio, 9 h; stronger effect = lower value; strain lacks LuxN and CqsS sensors; 0 = neutral-control median; activity change, % at 7.5 µM; 0.4% of 300,000 active; in the data active means activity change below about -75%, passing the limit was not always enough;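 further: luminescence divided by OD600 gain over 9 h not by final OD600 alone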
An asterisk follows results filed as active; i = inactive; ? = inconclusive; · = not tested or not shown; + = active, no number. Shown are actives, neighbours in structure and some others; about 0.99% of the full set was active somewhere.

SMILES | STK33 inh | Rce1 inh | Dyrk1A ADPGlo | GSK3 alpha inh | GSK3beta inhib | AI-2 QS modul
CCOc1ccc(OCCSc2nc3ccccc3o2)cc1 | 0 | i | 3 | -3 | 2 | 23
CN(Cc1ccccc1C#N)S(=O)(=O)c1cccs1 | 0 | i | 0 | 0 | 0 | 21
Cn1cccc1C(=O)OCC(=O)c1cc2ccccc2o1 | 0 | i | -6 | -3 | -2 | ?
Cc1ccc(NC(=O)c2ccccc2[N+](=O)[O-])nc1 | -1 | i | 2 | 0 | 0 | 14
Cc1ccc(Sc2ccc(N)cc2C#N)cc1 | -1 | · | -6 | -3 | -1 | -81*
CCN(CC)S(=O)(=O)c1cccc(-c2n[nH]c(=S)n2Cc2ccccc2)c1 | -1 | + | · | -2 | 0 | 2
O=C(N/N=C/c1cc(Br)cc(Br)c1O)c1ccncc1 | 0 | i | · | 2 | -1 | -84*
Cc1ccc(C(=O)N(C)CCOc2ccccc2)cc1S(=O)(=O)N1CCOCC1 | 0 | · | · | -8 | · | ·
CCN(CC)Cc1c(C(=O)N/N=C/c2ccncc2)nnn1-c1nonc1N | 4 | i | 9 | 101* | 2 | 0
Clc1ccc(C2=C3CCCCn4c(-c5ccccc5)c[n+](c43)C2)cc1 | -1 | i | 1 | 0 | 0 | 17
Cc1ccccc1Cn1c(-c2cncs2)nc2ccccc21 | -2 | i | 5 | -1 | -6 | -2
Cc1cc(NC(=O)CSc2nnc(C3COc4ccccc4O3)n2N)no1 (stereo not drawn) | -2 | i | 0 | 0 | -2 | -77*
CCCN(CCC)Cc1c(C(=O)N/N=C/c2ccoc2)nnn1-c1nonc1N | 1 | · | -1 | 72* | -58* | 37
COc1cc2cc(C(=O)O)[nH]c2c(OC)c1OC | -1 | + | -2 | 0 | 1 | 29
Cc1ccc(CN2CCNC(=O)C2CC(=O)NC2CCCCCC2)o1 (stereo not drawn) | -1 | + | -4 | 1 | -2 | 15
O=C1NCCCc2c1oc1cc(Br)c(O)c(Br)c21 | 12 | i | 66* | 36 | 0 | 99
CCn1cc(/C=C(\NC(=O)c2ccccc2Cl)C(=O)N2CCOCC2)c2ccccc21 | -1 | + | 2 | 0 | -1 | 3
Cc1ccc(S(=O)(=O)N2C[C@@H]3CCCC[C@@H]3[C@@H](C)[C@H]2c2cn(Cc3ccccc3)c3ncccc23)cc1 | · | · | -1 | · | · | ·
CCOc1ccc(S(=O)(=O)NCc2ccc3c(c2)OCO3)cc1NC(C)=O | 0 | i | -2 | -1 | 1 | 4
O=[N+]([O-])c1c(Nc2ccc(O)cc2)cc(Cl)c2nonc12 | 6 | i | 12 | 9 | -1 | -174*
CCOc1ccc(-c2cc(CCCC(=O)N3CCN(c4ccc(OC)cc4)CC3)no2)cc1 | -1 | i | 5 | -1 | 5 | 36
NC(=O)c1nsc(C(=O)N(c2ccccc2F)C(C(=O)NCc2ccccc2)c2ccc(O)cc2)c1N (stereo not drawn) | 0 | + | 2 | 3 | -3 | 28
COc1ccc(C)cc1N(C(=O)c1ccco1)C(C(=O)NC1CCCC1)c1ccc(N2CCOCC2)cc1 (stereo not drawn) | 3 | i | -1 | 0 | -1 | 25
COc1cc(Cl)c(C)cc1NC(=O)COC(=O)c1ccc(CN2CCCC2=O)cc1 | -1 | · | -4 | -6 | · | ·
O=C(Nn1cnc2ccccc2c1=O)c1ccc(Br)cc1 | 0 | i | 3 | -1 | -3 | -62
SMILES | STK33 inh | Rce1 inh | Dyrk1A ADPGlo | GSK3 alpha inh | GSK3beta inhib | AI-2 QS modul
CC(C)(C)Sc1ccc(/C=N/O)cc1[N+](=O)[O-] | 2 | i | 42 | 55* | -36 | -5
Clc1ccc(/C=N/Nc2ncnc3nc[nH]c23)cc1 | 6 | i | 14 | 61* | -36 | 4
Cn1cc(S(=O)(=O)c2ccccc2)c(=O)c2cc(F)c(N3CCOCC3)cc21 | -1 | i | -5 | 1 | 2 | 23
CCC(C(=O)Nc1ccc2[nH]ncc2c1)c1ccccc1 (stereo not drawn) | 26* | i | 26 | 12 | 2 | 6
O=C(N/N=C/c1ccc(Br)s1)c1c[nH]c2ccccc12 | 2 | i | 7 | -2 | 3 | -77*
Cc1ccc2oc(=O)c3cc(C(=O)NCCCN4CCN(C)CC4)sc3c2c1 | 2 | i | -4 | 5 | 4 | 11
CCN(CC)CCCNC(=O)c1cc2c(-c3cccc(OC)c3)nn(C)c2s1 | 2 | + | 13 | 6 | -9 | -1
COc1cccc(-c2csc(N3CCN(C(=O)NC45CC6CC(CC(C6)C4)C5)CC3)n2)c1 | -2 | + | -3 | -4 | -2 | 17
O=S(=O)(NCc1nnc2ccccn12)c1ccc(Cl)cc1 | -1 | · | · | -5 | · | ·
Cc1ccc[n+](CC(=O)Nc2cc(C(F)(F)F)ccc2Cl)c1 | -1 | i | -1 | 0 | 2 | 16
Cc1cc(C)n2c(nc3ccccc32)c1C(=O)NCc1ccccc1 | 0 | + | 5 | -1 | 0 | 31
CC1CCN(c2oc(-c3ccco3)nc2S(=O)(=O)c2ccccc2)CC1 | -1 | i | -9 | -2 | -4 | 6
NS(=O)(=O)c1ccc(NC(=O)/C=C/c2cn(-c3ccccc3)nc2-c2cccc(Cl)c2)cc1 | -1 | + | 2 | -1 | 4 | 18
Nc1ccc(N=Nc2ccccc2O)c(N)c1 | 33* | i | · | 2 | 1 | 20
Cc1ccc(C)c(C(=O)C(C)Sc2nc3nn(-c4ccccc4)c(=O)c-3c3n2CCCCC3)c1 (stereo not drawn) | -4 | i | -5 | 0 | -1 | 8
COc1cc(/C=N/n2cc(-c3ccccc3)[nH]c2=S)cc(OC)c1O | 6 | i | -10 | -1 | 3 | 53
Cc1nnn(-c2nonc2N)c1C(=O)N/N=C/c1cccc2ccccc12 | -1 | + | 4 | · | -1 | -2
O=C(COc1ccccc1)Nc1ccc(S(=O)(=O)N2CCCC2)cc1 | · | i | 0 | · | 2 | -95*
CC[C@]1(C(=O)OC)[C@H]2C(=O)N(Cc3ccccc3)C(=O)[C@H]2[C@H]2CN=C(SCC3CC3)N21 | · | · | -1 | · | · | ·
CC(CC(=O)N1CCN(S(=O)(=O)c2ccc([N+](=O)[O-])cc2)CC1)c1ccccc1 (stereo not drawn) | -1 | · | · | 2 | · | ·
CCOC(=O)c1nn(-c2ccccc2)c(=O)cc1OCC(=O)Nc1ccccc1OCC | 0 | i | -3 | 0 | 1 | 11
CC(CCC(C)C(C)(C)C)[C@@H]1CC[C@H]2C3C[C@H](OS(O)(=S)=S)[C@H]4C[C@H](OS(O)(=S)=S)[C@@H](OS(O)(=S)=S)C[C@]4(C)[C@H]3CC[C@]12C (stereo partly drawn) (tested in a mixture with another compound) | 1 | · | 70* | 3 | · | ·
